Hits are enriched below; roughly 2.1% of the tested compounds scored in any of these assays.
Efflux pump mplx – blocks antifungal efflux pumps in multiplex yeast assay. AID 485275. inhibition, % at 10 µM. S. cerevisiae Candida pump triplex, Nile Red efflux. actives 0.44% (n = 330,000);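 active = plate passing quality check with inhibition over a set limit, or well fluorescence over plate mean plus 4 SD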;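 note: Nile Red retained in pooled yeast measured as flow cytometry median fluorescence; higher means more Nile Red kept so more efflux inhibition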
SUMO Mot1 rescue – SUMOylation pathway inhibition by Mot1-301 growth rescue; S. cerevisiae Mot1-301 growth rescue, ATP luminescence, 38.5C; percent above DMSO median, 100 means doubled; growth rescue, % at 18.8 µM; actives 1% (n = 320,000); AID 2716;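 active = every valid replicate shows activation above 250% relative to neutral control wells; inactive = the rest, any valid replicate at or below 250%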
UCH37 DUB inh – human UCH37 deubiquitinating enzyme inhibition | Q9Y5K5 | purified proteasome/UCH37, Ub-AMC cleavage fluorescence | inhibition, % (no concentration beside the values) | actives 0.33% (n = 330,000);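 active = mean inhibition over replicate wells above about 20%, limit read from the data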
Target sequence (Q9Y5K5 whole entry, looked up): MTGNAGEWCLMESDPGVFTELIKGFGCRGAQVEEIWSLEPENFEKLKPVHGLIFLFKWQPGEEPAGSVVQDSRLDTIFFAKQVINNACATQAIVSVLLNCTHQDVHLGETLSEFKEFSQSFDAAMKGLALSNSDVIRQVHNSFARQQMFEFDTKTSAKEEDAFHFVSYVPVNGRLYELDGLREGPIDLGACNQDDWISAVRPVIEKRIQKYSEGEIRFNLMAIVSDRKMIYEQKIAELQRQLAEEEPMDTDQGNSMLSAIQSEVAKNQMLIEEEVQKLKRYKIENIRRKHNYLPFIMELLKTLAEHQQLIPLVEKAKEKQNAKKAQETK
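Material: human UCH37 enzyme supplied as purified proteasome complex / Amount: 0.15 nM proteasome as dispensed / Buffer or medium: pH 7.4 Tris-HCl (50 mM) with ovalbumin, ATP-MgCl2, DTT / Times: preincubation 30 min, reaction 25 min, room temperature / Technique: AMC fluorescence from Ub-AMC cleavage, excitation 355 nm, emission 460 nm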
Cardiac RTF inh – cardiac RTF calcium desensitization. P19429+P45379. IANBD-labeled cardiac RTF, Ca2+ fluorescence. inhibition, % at 7.15 µM. actives 0.12% (n = 340,000);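 active = inhibition above the mean inhibition of all tested compounds plus 3 SD, cut at about 17% in these data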;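 note: assay run at fixed EC70 calcium of 1.6 mM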
ARNT TACC3 PPI – disrupts binding between human ARNT and TACC3 | inhibition, % at 9.99 µM | AID 623870 | actives 0.66% (n = 390,000) | AlphaScreen His-ARNT PAS-B/GST-TACC3 binding, luminescence; TACC3 fragment carries E629A point mutation | Q9Y6A5;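 active = mean inhibition of replicates at least 50% and at least half of replicates each reaching 50%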
cardiac RTF act – increases calcium sensitivity of human cardiac regulated thin filaments. IANBD-labeled TnC RTF fluorescence at EC20 calcium; 0% EC20 calcium, 100% full calcium. activation, % at 7.2 µM. P19429+P45379. actives 0.24% (n = 340,000);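 active = activation above the mean over all tested compounds plus 3 SD, cut at about 30% in these data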;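 note: rise in fluorescence read as greater calcium sensitivity of cardiac thin filaments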
Yeast Mot1 SUMO – inhibits SUMO pathway, affecting Mot1-301 yeast growth. 2,300 tested, under 10 active. S. cerevisiae Mot1-301 galactose growth, ATP luminescence, 24 h; -100 = growth of slx-deleted rescue strain. growth activity, percent, % at 42 µM. AID 493004. shares compounds with SUMO Mot1 rescue;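 active = Signal drops as the depositor expects, and the fitted half-maximal dose is no more than ten times the top valid tested dose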;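 note: more negative values mean stronger growth rescue toward the control strain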
A number is an active result.

Screening CCOC(=O)c1cc2sc(C)cc2n1CC(=O)Nc1ccc2c(c1)OCCO2 returned Efflux pump mplx inactive, SUMO Mot1 rescue 784, UCH37 DUB inh inactive, Cardiac RTF inh inactive, ARNT TACC3 PPI inactive, cardiac RTF act inactive and Yeast Mot1 SUMO inactive.
For OCc1nc2ccccc2n1N=Cc1cccs1 the results were UCH37 DUB inh inactive.
`CC(/C=C1\SC(=S)N(NC(=O)c2ccc(C)cc2)C1=O)=C\c1ccccc1` gave Efflux pump mplx inactive, SUMO Mot1 rescue inactive, UCH37 DUB inh inactive, Cardiac RTF inh inactive, ARNT TACC3 PPI inactive and cardiac RTF act inactive.
`CN(C)C=c1sc2c(C#N)cc(C(=O)c3ccc(Br)cc3)n2c1=O` gave UCH37 DUB inh inactive.
`O=C1CC(c2ccccc2)CC(O)=C1C=NCCN1CCNCC1` (stereo not drawn) gave Efflux pump mplx inactive, SUMO Mot1 rescue inactive, UCH37 DUB inh inactive, Cardiac RTF inh inactive, ARNT TACC3 PPI inactive and cardiac RTF act inactive.
CC(C)c1ccc(NC2(C#N)C(=O)Nc3ccccc32)cc1 (stereo not drawn) was read as Efflux pump mplx inactive, SUMO Mot1 rescue inactive, UCH37 DUB inh inactive, Cardiac RTF inh inactive, ARNT TACC3 PPI inactive and cardiac RTF act inactive.
For COCC(C)n1c(-c2ccc3c(c2)NC(=O)CO3)csc1=Nc1ccc(OC(F)F)cc1 (stereo not drawn) the results were Efflux pump mplx inactive, SUMO Mot1 rescue 531.8, UCH37 DUB inh inactive, Cardiac RTF inh inactive, ARNT TACC3 PPI inactive, cardiac RTF act inactive and Yeast Mot1 SUMO inactive.
For Cc1ccc(C(=O)NCCCNC(=O)c2ccc(C)nc2)cc1 the results were Efflux pump mplx inactive, SUMO Mot1 rescue 424, UCH37 DUB inh inactive, Cardiac RTF inh inactive, ARNT TACC3 PPI inactive, cardiac RTF act inactive and Yeast Mot1 SUMO inactive.
Cc1ccn2cc(-c3cnoc3C)nc2c1 was read as Efflux pump mplx inactive, SUMO Mot1 rescue 691.6, UCH37 DUB inh inactive, Cardiac RTF inh inactive, ARNT TACC3 PPI inactive, cardiac RTF act inactive and Yeast Mot1 SUMO inactive.
Screening O=C1CC(C(=O)Nc2ccc(Cl)c(Cl)c2)S/C(=N\N=Cc2ccco2)N1 (stereo not drawn) returned UCH37 DUB inh inactive.
`CC(=NNC(=O)c1ccc(O)cc1O)c1cccnc1` gave UCH37 DUB inh inactive.
Screening COc1cccc(/C=c2\sc3nc(-c4cccs4)nn3c2=O)c1OC returned Efflux pump mplx inactive, SUMO Mot1 rescue inactive, Cardiac RTF inh inactive, ARNT TACC3 PPI inactive and cardiac RTF act inactive.
`N#CCCN(C(=O)COC(=O)c1ccc(S(=O)(=O)Nc2ccccc2)cc1)c1ccccc1` gave Efflux pump mplx inactive, SUMO Mot1 rescue active, UCH37 DUB inh inactive, Cardiac RTF inh inactive, ARNT TACC3 PPI inactive, cardiac RTF act inactive and Yeast Mot1 SUMO inactive.
`CCC(C)NC(=O)CSc1nnc(-c2cc(-c3ccc(C)cc3)nc3ccccc23)n1N` (stereo not drawn) gave Efflux pump mplx inactive, SUMO Mot1 rescue 971.3, UCH37 DUB inh inactive, Cardiac RTF inh inactive, ARNT TACC3 PPI inactive, cardiac RTF act inactive and Yeast Mot1 SUMO inactive.
Screening Cc1ccc(-n2c(-c3ccco3)nc3c(cnn3-c3ccc(C)cc3)c2=O)cc1 returned Efflux pump mplx inactive, SUMO Mot1 rescue 734.2, UCH37 DUB inh inactive, Cardiac RTF inh inactive, ARNT TACC3 PPI inactive, cardiac RTF act inactive and Yeast Mot1 SUMO inactive.
Cc1cccc(NC(=O)CSCC(=O)N2CCCc3ccccc32)c1 was read as Efflux pump mplx inactive, SUMO Mot1 rescue 503, UCH37 DUB inh inactive, Cardiac RTF inh inactive, ARNT TACC3 PPI inactive, cardiac RTF act inactive and Yeast Mot1 SUMO inactive.
`O=C(Nc1ccncc1Cl)c1ccncc1` gave Efflux pump mplx inactive, SUMO Mot1 rescue 435, UCH37 DUB inh inactive, Cardiac RTF inh inactive, ARNT TACC3 PPI inactive, cardiac RTF act inactive and Yeast Mot1 SUMO inactive.
Cc1ccc(O)c(C(=O)CC(=O)c2cccc(F)c2)c1 was read as Efflux pump mplx inactive, SUMO Mot1 rescue 538.4, UCH37 DUB inh inactive, Cardiac RTF inh inactive, cardiac RTF act inactive and Yeast Mot1 SUMO inactive.
Cc1ccc(C)n1-c1ccc(C(=O)NN=Cc2ccncc2)cc1 was read as UCH37 DUB inh inactive.
For Cc1ccc(C(=O)Nc2nc(-c3ccc(F)cc3)cs2)o1 the results were Efflux pump mplx inactive, SUMO Mot1 rescue 410.3, UCH37 DUB inh inactive, Cardiac RTF inh inactive, ARNT TACC3 PPI inactive, cardiac RTF act inactive and Yeast Mot1 SUMO inactive.
`CCOc1cccc(-c2c(C(=O)N/N=C(\C)c3ccncc3)nnn2-c2nonc2N)c1` gave Efflux pump mplx inactive, SUMO Mot1 rescue inactive, Cardiac RTF inh inactive, ARNT TACC3 PPI inactive and cardiac RTF act inactive.
`O=c1c(=Cc2ccc(O)cc2)sc2nc3cc(Br)cnc3n12` gave UCH37 DUB inh inactive.
Cc1cc2ccccc2n2c(SCC(=O)Nc3ccc(S(=O)(=O)N4CCCCC4)cc3)nnc12 was read as Efflux pump mplx inactive, SUMO Mot1 rescue inactive, UCH37 DUB inh inactive, Cardiac RTF inh inactive, ARNT TACC3 PPI inactive and cardiac RTF act inactive.
`CC1(C(=O)Nc2cccc(S(=O)(=O)N3CCOCC3)c2)Cc2ccccc2C(=O)O1` (stereo not drawn) gave Efflux pump mplx inactive, SUMO Mot1 rescue inactive, UCH37 DUB inh inactive, Cardiac RTF inh inactive, ARNT TACC3 PPI inactive and cardiac RTF act inactive.
For CC(CCc1ccccc1)=NNC(=O)C1C2CCCCC21 (stereo not drawn) the results were UCH37 DUB inh inactive.
Cc1nc2ccccc2c(=O)n1CC(=O)N1CCOCC1 was read as Efflux pump mplx inactive, SUMO Mot1 rescue 687, UCH37 DUB inh inactive, Cardiac RTF inh inactive, ARNT TACC3 PPI inactive, cardiac RTF act inactive and Yeast Mot1 SUMO inactive.
`Cc1ccccc1-c1nnc(CN2CCC(C)CC2)o1` gave Efflux pump mplx inactive, SUMO Mot1 rescue 403, UCH37 DUB inh inactive, Cardiac RTF inh inactive, ARNT TACC3 PPI inactive, cardiac RTF act inactive and Yeast Mot1 SUMO inactive.
Screening C=CCNC(=O)c1cc(-c2cccnc2)nc2ccccc12 returned Efflux pump mplx inactive, SUMO Mot1 rescue 441, UCH37 DUB inh inactive, Cardiac RTF inh inactive, ARNT TACC3 PPI inactive, cardiac RTF act inactive and Yeast Mot1 SUMO inactive.
Screening O=C(NN=Cc1ccco1)c1cc(C2CC2)nc2ccccc12 returned UCH37 DUB inh inactive.
